Compound activity from PubChem.
MrgX1 antagonist = blocks BAM8-22 activation of human MrgX1 receptor; Q96LB2; MRGX1-HEK293 calcium flux, Fluo-4, BAM8-22 antagonism; stronger effect = lower value; B-score at 10 µM; hit rate 1.3% among 310,000; AID 588676;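 active = calcium-response B-score plate-corrected more than 3 library SD below zero, starting fluorescence within 5 deviations, no agonist response on first addition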;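 note: peak minus trough fluorescence over baseline after final BAM8-22 challenge near maximal dose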
Target sequence (Q96LB2 whole entry, looked up): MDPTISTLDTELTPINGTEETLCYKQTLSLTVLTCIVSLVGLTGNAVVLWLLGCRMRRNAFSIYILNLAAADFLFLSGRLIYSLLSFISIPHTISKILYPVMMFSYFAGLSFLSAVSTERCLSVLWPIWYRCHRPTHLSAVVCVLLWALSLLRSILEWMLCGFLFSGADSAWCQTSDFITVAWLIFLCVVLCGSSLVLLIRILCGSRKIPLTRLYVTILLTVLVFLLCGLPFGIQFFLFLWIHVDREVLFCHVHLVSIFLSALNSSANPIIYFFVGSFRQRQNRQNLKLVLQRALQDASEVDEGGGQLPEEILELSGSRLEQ
RGS4 inh = inhibitors of human RGS4. P49798. hit rate 0.45% among 310,000. HEK293 M3R/RGS4 inducible, Fluo-4 calcium flux; stronger effect = higher value; triggered by carbachol at its EC20. B-score at 10 µM;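 active = B-score, a plate-corrected calcium signal, over three deviations above library mean, with baseline fluorescence within five deviations of library mean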;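 note: RGS4 expression induced by doxycycline in cells with stable M3 receptor; B-score is computed from the integrated fluorescence ratio over baseline after carbachol; higher B-score means a larger calcium signal and so more RGS4 inhibition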
Target sequence (P49798 whole entry, looked up): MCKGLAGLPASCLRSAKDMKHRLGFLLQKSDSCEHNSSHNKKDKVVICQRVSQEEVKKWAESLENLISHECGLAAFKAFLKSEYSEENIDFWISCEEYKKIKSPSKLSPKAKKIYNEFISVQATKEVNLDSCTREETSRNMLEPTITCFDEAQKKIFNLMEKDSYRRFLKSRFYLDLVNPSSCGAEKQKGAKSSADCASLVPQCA
RGS4 act = potentiators or activators of RGS4; hit rate 0.92% among 310,000; HEK293 M3R/inducible RGS4, carbachol calcium flux Fluo4; stronger effect = lower value; B-score at 10 µM;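 active = B-score of the integrated calcium signal more than 4 SD below the library mean, with starting fluorescence not abnormally high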;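 note: negative B-score means reduced calcium response which marks RGS4 activation or potentiation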
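Test system: HEK293 cells with stable M3R and inducible RGS4; also added: carbachol at ECmax as muscarinic agonist stimulus; schedule: dye loading 30 min 37 °C, buffer rest 30 min RT; technique: kinetic calcium fluorescence imaging with Fluo4-AM dye, 2 µM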
MrgX1 agonist = activates human MrgX1 receptor signaling; B-score at 10 µM; hit rate 0.44% among 310,000; Q96LB2; MrgX1-HEK293 cells, Fluo-4 calcium fluorescence, agonist mode; stronger effect = higher value; AID 588627;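 active = calcium response B-score plate-corrected fluorescence ratio at least 3 library SD, with starting fluorescence B-score inside 5 SD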
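System: HEK293 cells stably expressing human MrgX1 receptor; Dosing: test compound in the initial addition of three; Schedule: overnight plating, then 30 min 37 °C plus 30 min room-temperature dye loading; Detection: kinetic calcium dye fluorescence, Fluo-4 NW; Controls: per-plate positive and negative controls for Z′ factor.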
MrgX1 allo act = allosterically activates human MrgX1 receptor signaling | AID 588675 | hit rate 0.63% among 310,000 | MrgX1-HEK293, Fluo-4 calcium flux, FDSS; stronger effect = higher value | B-score at 10 µM;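 active = plate-corrected calcium response at least 3 library SD above typical, normal starting fluorescence, not activating the receptor alone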;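 note: compound read alongside a low EC10 to EC30 dose of BAM8-22 agonist; peak minus trough fluorescence over baseline measured at the second addition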
Large screens that a line does not name were inactive. Rows were chosen to be rich in hits. Some 3.5% of all compounds tested hit in one or more screens of this group.

O=C(NCc1c[nH]c2ccccc12)c1ccccc1	none
CCOC(=O)c1sc(=S)n(-c2ccccc2Cl)c1SC	RGS4 act -8.83, MrgX1 allo act 10.2
Cc1cccc(C(=O)OC(C)C(=O)Nc2ccc(S(=O)(=O)N3CCCC3)cc2)c1O (centres undefined)	RGS4 act -7.3
COc1cccc(CC(NC(C)=O)C(=O)NC2CCN(S(=O)(=O)c3ccc(NC(C)=O)cc3)CC2)c1OC (centres undefined)	none
Cc1nc(N2CCN(c3ccccn3)CC2)c2c(C)c(C(=O)N3CCN(c4cccc(Cl)c4)CC3)sc2n1	RGS4 act -7.1
O=C(COC(=O)c1ccc(S(=O)(=O)C(F)F)cc1)Nc1cccnc1Cl	none
COc1ccc(S(=O)(=O)n2[nH]c(=O)c(CCO)c2C)c([N+](=O)[O-])c1	MrgX1 allo act 7.9
O=C(CCN1C(=O)/C(=C\c2ccccc2)SC1=S)Nc1ccc(C(=O)O)cc1	MrgX1 allo act 14
COc1ccc(NS(=O)(=O)c2cccc(C(=O)N3CCCC(C)C3)c2)cc1 (centres undefined)	none
Oc1ccccc1C1CC(c2cccs2)=NC(c2ccc(Cl)cc2)N1 (centres undefined)	MrgX1 allo act 7.4
O=C(NCC1CCCO1)c1nn2c(C(F)(F)F)cc(-c3cc(Br)cs3)nc2c1Br (centres undefined)	MrgX1 agonist 33
COc1ccc(CCNC(=O)c2cccc(C(=O)NCCc3ccc(OC)cc3)n2)cc1	MrgX1 antagonist -4.83
CCc1sc(N2C(=O)C3C4CCC(C4=C(C)C)C3C2=O)nc1-c1ccccc1 (centres undefined)	RGS4 act -7.46
CCCCCCc1cc2cc(-c3nnc(-c4cc(OC)c(OC)c(OC)c4)o3)c(=O)oc2cc1O	MrgX1 agonist 79.9
COc1cccc(O)c1CN1CCCC(C(=O)c2cccc(C(F)(F)F)c2)C1 (centres undefined)	RGS4 act -7.5
COc1ccc(C(=O)NN2CCCCC2)cc1OC	MrgX1 antagonist -4.97
Cc1cc(/C=N/n2cnnc2)c(C)n1-c1ccc(OCc2ccc(Cl)cc2Cl)cc1	RGS4 act -8.3
CCNC(=S)N/N=C(\C)c1ccc2c(c1)OCCO2	MrgX1 antagonist -6.5
Cc1cc(=O)[nH]c(SCC(=O)N2C(C)CCCC2C)n1 (centres undefined)	none
Cc1oc(-c2ccccc2Cl)nc1CN1CCCC1c1ccc(F)cc1 (centres undefined)	none
Cc1cccc(N(CC(=O)NC2CCCCC2)C(=O)c2csnn2)c1	none
CCOc1ccc2ccccc2c1C(=O)NCC(c1ccc(N(C)C)cc1)N(C)C (centres undefined)	none
CCOc1ccccc1N1CCN(C(=O)c2ccc3[nH]c4c(c3c2)CCCC4)CC1	none
O=C(O)c1ccc(/C=N/NC(=O)C2CC2(c2ccccc2)c2ccccc2)cc1 (centres undefined)	MrgX1 antagonist -5.71
O=C(CCNC(=O)c1ccccc1Cl)NCCC1=CCCCC1	none
COc1ccccc1NC(=O)N1CCN(C(=O)c2ccco2)CC1	none
COc1ccc(C(=O)NCCn2cc(SCC(N)=O)c3ccccc32)cc1	none
Cc1ccc(/C=C2/NC(=O)N(Cc3ccccc3F)C2=O)s1	MrgX1 antagonist -7.5
CCN(CC)CCN(C)C(=O)CCc1nnc(-c2ccc(C)s2)o1	MrgX1 antagonist -6.63
O=C(/C=C1\SC(=O)N(CC(=O)Nc2ccc(Cl)cc2)C1=O)Nc1ccc(F)cc1	none
N#Cc1ccc(N=c2ssnc2Cl)cc1	MrgX1 agonist 31
Nc1nonc1-n1nnc(C(=O)N/N=C/c2ccc(O)cc2)c1CN1CCCCCC1	MrgX1 antagonist -8.63
O=C(Nc1ccc(Br)c(C(F)(F)F)c1)c1ccccc1	none
CC(C)(C)C1CCc2c(C(=O)NNC(=O)/C=C/C(=O)O)csc2C1 (centres undefined)	MrgX1 antagonist -6.4
O=C(/C(=C/c1ccccc1)n1cncn1)c1ccc(Cl)cc1Cl	MrgX1 agonist 26.5
O=C(O)c1cccc(CN2C(=O)S/C(=C/c3ccccc3[N+](=O)[O-])C2=O)c1	MrgX1 allo act 11
Cc1ccc(CN(C)C(=O)c2cc(COc3ccc(F)cc3Cl)on2)o1	none
COc1ccc(CN(C)Cc2cc(=O)oc3cc(C)c(C(C)C)cc23)cc1OC	RGS4 act -7.1
CC1=C(SCCC#N)S/C(=C2\SC(C)=C(SCCC#N)S2)S1	MrgX1 antagonist -5.25
Cc1nnc(N/N=C/c2ccc(Br)cc2)n1N	MrgX1 allo act 18.1
CCCSc1cc(NCCOC(C)=O)c([N+](=O)[O-])c2nonc12	none
CCOc1ccccc1Nc1nc(N)nc(CN2CCCCC2C)n1 (centres undefined)	none
O=C(NNC(=O)C1CC1c1ccccc1)Nc1cccc(Cl)c1 (centres undefined)	MrgX1 antagonist -5.4
Cc1c(NS(=O)(=O)c2cccc(C(=O)O)c2)c(=O)n(-c2ccccc2)n1C	none
COc1ccc(CN(CCNC(=O)CCCCC(=O)NCCN(Cc2ccc(OC)cc2)C(C)C)C(C)C)cc1	RGS4 act -9.15
Cc1ccc(C)c(N=Cc2c(O)c3ccccc3oc2=O)c1	none
O=C(Nc1c(F)cccc1F)c1cnc(N2CCN(c3ccccn3)CC2)c2ccccc12	none
NS(=O)(=O)c1ccc(CCNCc2cc(Br)ccc2OCc2ccccc2F)cc1	MrgX1 antagonist -4.72
O=C(C[n+]1cc(-c2ccc(F)cc2)n2c1CCC2)N1c2ccccc2Sc2ccccc21	RGS4 act -9.7
O=[N+]([O-])c1ccccc1/C=N/N1CCN(c2ccc(Cl)cc2)CC1	none
Cc1[nH]c(=O)c(C#N)c(C)c1CCC(=O)NCc1ccc(Cl)cc1	none
O=C(NCCN1CCOCC1)c1ccc2c(c1)N(Cc1ccc(Cl)cc1)C(=O)CS2	RGS4 act -7.3
O=[N+]([O-])c1cc(C(F)(F)F)ccc1NCCOc1ccccc1	MrgX1 allo act 9.06
O=C(c1cccc([N+](=O)[O-])c1)N1CC2C3C=CC(C3)C2C1 (centres undefined)	none
CC(=O)c1c(N2CCOCC2)nc2ccc(Cl)cc2c1-c1ccccc1	none
CC1(C#CC[N+]2(C)CCCCC2)CCC2C(O1)c1ccccc1OC2(C)C (centres undefined)	RGS4 act -6.98
COc1ccc(C(C)NC(=O)c2ccc([N+](=O)[O-])cc2)cc1OC (centres undefined)	MrgX1 antagonist -5.45
COc1ccc2oc(C(=O)N3CCN(S(=O)(=O)c4cccc([N+](=O)[O-])c4)CC3)c(C)c2c1	MrgX1 allo act 16.5
CC(C)(C)C(=O)N/C(N)=N/c1nc2ccccc2o1	none
